{"source": "ChEMBL document CHEMBL4823316", "about": "“Synthesis and evaluation of squaramide and thiosquaramide inhibitors of the DNA repair enzyme SNM1A” (Bioorg Med Chem, 2021)", "key": {"[1]": {"experiment": "Metal chelating activity assessed as Zn2+-compound complex formation by measuring equilibrium constant measured at 1:1 compound to metal ion ratio by UV-Vis titration based analysis", "in_short": "(§1)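 Compounds in MeCN titrated with Zn(ClO₄)₂ and followed by UV–Vis. Binding constants for 1:1, 1:2 and 2:1 ligand–metal species were derived by global non-linear regression, comparing two- and three-species models. Described as qualitative.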"}, "[2]": {"experiment": "Metal chelating activity assessed as Zn2+-compound complex formation by measuring equilibrium constant measured at 2:1 compound to metal ion ratio by UV-Vis titration based analysis", "in_short": "as §1"}, "[3]": {"biological_target": "T1, DNA cross-link repair 1A protein (Homo sapiens) (UniProt Q6PJP8)", "T1 sequence (whole entry)": "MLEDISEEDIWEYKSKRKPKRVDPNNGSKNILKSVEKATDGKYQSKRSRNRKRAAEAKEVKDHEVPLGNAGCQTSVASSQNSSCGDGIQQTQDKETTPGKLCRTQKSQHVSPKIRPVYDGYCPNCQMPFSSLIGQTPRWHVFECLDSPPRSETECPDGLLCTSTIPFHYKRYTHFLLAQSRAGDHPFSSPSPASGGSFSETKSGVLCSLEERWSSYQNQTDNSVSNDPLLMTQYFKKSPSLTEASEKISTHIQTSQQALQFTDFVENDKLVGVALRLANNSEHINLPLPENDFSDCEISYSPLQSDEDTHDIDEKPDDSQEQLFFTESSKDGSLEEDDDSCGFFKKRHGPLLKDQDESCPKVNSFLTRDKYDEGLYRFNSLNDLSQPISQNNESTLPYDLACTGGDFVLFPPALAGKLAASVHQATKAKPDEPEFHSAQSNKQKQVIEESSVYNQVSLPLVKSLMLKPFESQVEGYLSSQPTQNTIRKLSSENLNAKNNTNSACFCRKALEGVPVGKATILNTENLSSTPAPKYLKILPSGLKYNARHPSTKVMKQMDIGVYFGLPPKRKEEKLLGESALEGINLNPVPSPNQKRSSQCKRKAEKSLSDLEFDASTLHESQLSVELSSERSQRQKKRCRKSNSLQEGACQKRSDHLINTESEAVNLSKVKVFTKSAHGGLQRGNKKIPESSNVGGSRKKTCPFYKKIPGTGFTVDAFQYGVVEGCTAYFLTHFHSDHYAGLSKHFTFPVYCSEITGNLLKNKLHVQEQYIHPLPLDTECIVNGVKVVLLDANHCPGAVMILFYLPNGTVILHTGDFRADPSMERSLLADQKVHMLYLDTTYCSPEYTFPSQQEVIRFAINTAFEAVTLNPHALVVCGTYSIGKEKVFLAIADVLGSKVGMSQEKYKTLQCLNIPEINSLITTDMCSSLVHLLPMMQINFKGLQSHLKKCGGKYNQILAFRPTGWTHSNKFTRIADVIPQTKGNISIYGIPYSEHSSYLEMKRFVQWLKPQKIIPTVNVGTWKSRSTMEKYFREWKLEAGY", "experiment": "Inhibition of SNM1A (unknown origin) assessed as reduction in oligonucleotide digestion at 1 mM using 21mer fluorescent oligonucleotide as substrate preincubated for 5 mins followed by substrate addition and measured after 1 hr by PAGE analysis", "conditions": "time 65.0 min"}, "[4]": {"experiment": "Metal chelating activity assessed as Zn2+-compound complex formation by measuring equilibrium constant measured at 1:2 compound to metal ion ratio by UV-Vis titration based analysis", "in_short": "as §1"}, "[5]": {"biological_target": "T1, DNA cross-link repair 1A protein (Homo sapiens)", "experiment": "Inhibition of SNM1A (unknown origin) assessed as reduction in oligonucleotide digestion at 333 uM using 21mer fluorescent oligonucleotide as substrate preincubated for 5 mins followed by substrate addition and measured after 1 hr by PAGE analysis", "conditions": "time 65.0 min"}, "[6]": {"biological_target": "T2, DNA cross-link repair 1A protein (Homo sapiens, UniProt Q6PJP8)", "T2 sequence (Q6PJP8 whole entry)": "T1 sequence (whole entry)", "experiment": "Inhibition of SNM1A (unknown origin) by real time fluorescence assay", "in_short": "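Real-time fluorescence assay of SNM1A exonuclease activity used to derive IC₅₀ from a concentration series. Unmodified thymidine run as control. Error bars from 6 independent repeats.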"}}, "note": "Calls of active or inactive are those of the source. The rule behind the calls is not given here.", "data": [{"compound": "Cc1cn([C@H]2C[C@H](Nc3c(O)c(=O)c3=O)[C@@H](CO)O2)c(=O)[nH]c1=O", "values": [{"measurement": "Kb", "setting": "[1]", "value": "4 10^4/M"}, {"measurement": "Kb", "setting": "[2]", "value": "3.2 10^6/M"}]}, {"compound": "Cc1cn([C@H]2C[C@H](O)[C@@H](CNc3c(Nc4ccccc4O)c(=O)c3=O)O2)c(=O)[nH]c1=O", "values": [{"measurement": "inhibition", "setting": "[3]", "value": "inactive"}]}, {"compound": "Cc1cn([C@H]2C[C@H](O)[C@@H](CNc3c(NCCO)c(=O)c3=O)O2)c(=O)[nH]c1=O", "values": [{"measurement": "inhibition", "setting": "[3]", "value": "inactive"}]}, {"compound": "Cc1cn([C@H]2C[C@H](O)[C@@H](CNc3c(O)c(=O)c3=O)O2)c(=O)[nH]c1=O", "values": [{"measurement": "inhibition", "setting": "[3]", "value": "inactive"}]}, {"compound": "Cc1cn([C@H]2C[C@H](Nc3c(N(C)O)c(=O)c3=O)[C@@H](CO)O2)c(=O)[nH]c1=O", "values": [{"measurement": "Kb", "setting": "[1]", "value": "3 10^4/M"}, {"measurement": "inhibition", "setting": "[3]", "value": "Active"}, {"measurement": "Kb", "setting": "[4]", "value": "6.6 10^1/M"}, {"measurement": "inhibition", "setting": "[5]", "value": "Active"}]}, {"compound": "CCOc1c(NC[C@H]2O[C@@H](n3cc(C)c(=O)[nH]c3=O)C[C@@H]2O)c(=O)c1=O", "values": [{"measurement": "inhibition", "setting": "[3]", "value": "inactive"}]}, {"compound": "CCN(CC)c1c(NC[C@H]2O[C@@H](n3cc(C)c(=O)[nH]c3=O)C[C@@H]2O)c(=S)c1=S", "values": [{"measurement": "Kb", "setting": "[1]", "value": "6.8 10^5/M"}, {"measurement": "Kb", "setting": "[2]", "value": "1.2 10^6/M"}, {"measurement": "Kb", "setting": "[4]", "value": "1.7 10^2/M"}]}, {"compound": "Cc1cn([C@H]2C[C@H](O)[C@H](CNc3c(N[C@H]4C[C@H](n5cc(C)c(=O)[nH]c5=O)O[C@@H]4CO)c(=S)c3=S)O2)c(=O)[nH]c1=O", "values": [{"measurement": "inhibition", "setting": "[3]", "value": "Active"}]}, {"compound": "CCN(CC)c1c(NC[C@H]2O[C@@H](n3cc(C)c(=O)[nH]c3=O)C[C@@H]2O)c(=O)c1=O", "values": [{"measurement": "inhibition", "setting": "[3]", "value": "inactive"}]}, {"compound": "Cc1cn([C@H]2C[C@H](O)[C@@H](CO)O2)c(=O)[nH]c1=O", "note": "[DOXRIBTIMINE]", "values": [{"measurement": "inhibition", "setting": "[3]", "value": "inactive"}, {"measurement": "IC50", "setting": "[6]", "value": "Not Active"}]}, {"compound": "CCN(CC)c1c(N[C@H]2C[C@H](n3cc(C)c(=O)[nH]c3=O)O[C@@H]2CO)c(=S)c1=S", "values": [{"measurement": "inhibition", "setting": "[3]", "value": "Active"}]}, {"compound": "CN(O)c1c(N[C@H]2[C@@H](O)[C@H](n3ccc(=O)[nH]c3=O)O[C@@H]2CO)c(=O)c1=O", "values": [{"measurement": "inhibition", "setting": "[3]", "value": "Active"}]}]}
